# The source made the active and inactive calls. No cut-off for these calls is given here.
# Assays:
# [1] = The concentration required to inhibit the binding of [3H]ATRA to retinoic acid receptor in human promyelocytic leukemia cells
# [2] = system: HL-60; test: Concentration inhibiting the differentiation-inducing activity of all-trans-retinoic acid (ATRA)(1*10e-8M) in human promyelocytic leukemia cells; type: functional, cell-based
# Method in brief: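 HL-60 cells at 1 × 10^5 cells/mL, 1 mL/well, exposed to ATRA (1.0 × 10^-8 M) plus graded test compound concentrations; 5 days in 5% CO2/air. Cells stained with FITC anti-CD11b, fixed in 0.2% paraformaldehyde, and analysed by flow cytometry for % CD11b-positive cells. IC50 read from activity vs log compound concentration plots; mean of two experiments.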
# [3] = Differentiation-inducing activity of the compound. ED1/3 value was obtained from the percentage of the differentiated cells (CD11b-positive cells).; type: functional, Homo sapiens
# Method in brief: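 Human promyelocytic leukemia HL-60 cells were exposed to compound alone and scored for differentiation toward mature granulocytes. The read-out was the percentage of CD11b-positive (differentiated) cells, and ED1/3 was derived from these percentages. Activity was judged at concentrations below 3.0 × 10^-6 M. Values are the mean of two experiments.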
# [4] = organism: Homo sapiens; test: Differentiation-inducing activity of the compound. ED1/3 value was obtained from the percentage of the differentiated cells (CD11b-positive cells); No activity at concentrations below 3.0e-6M; type: functional
Compound,IC50 [1] [nM],IC50 [2] [nM],ED1/3 [3] [pM],ED1/3 [4]
CC1(C)CCC(C)(C)c2cc3c(cc21)OCc1c(-c2ccc(C(=O)O)cc2)cn(Cc2cccnc2)c1-3,19,100,–,–
Cn1cc(-c2ccc(C(=O)O)cc2)c2c1-c1cc3c(cc1CC2)C(C)(C)CCC3(C)C,> 50,200,–,–
CC(C)Oc1cc2c(cc1Cl)CCc1c(-c3ccc(C(=O)O)cc3)cn(Cc3cccnc3)c1-2,2.9,230,–,–
CC1(C)CCC(C)(C)c2cc3c(cc21)CCc1c(-c2ccc(C(=O)O)cc2)cn(Cc2ccccn2)c1-3,0.14,17,–,–
CC1(C)CCC(C)(C)c2cc3c(cc21)CCc1c(-c2ccc(C(=O)O)cc2)cn(CCc2ccccn2)c1-3,16,1300,–,–
CC1(C)CCC(C)(C)c2cc3c(ccc4c(-c5ccc(C(=O)O)cc5)cn(Cc5cccnc5)c43)cc21,11,77,–,–
CC1(C)CCC(C)(C)c2cc3c(cc21)CCc1c(-c2ccc(C(=O)O)cc2)c[nH]c1-3,32,> 3000,–,–
CC1=C(/C=C/C(C)=C/C=C/C(C)=C/C(=O)O)C(C)(C)CCC1 [TRETINOIN],0.63,–,340,–
Cc1cc2c(cc1OC(C)C)-c1c(c(-c3ccc(C(=O)O)cc3)cn1Cc1cccnc1)CC2,3.7,37,–,–
CC1(C)CCC(C)(C)c2cc3c(cc21)CCc1c(-c2ccc(C(=O)O)cc2)nn(Cc2cccnc2)c1-3,0.91,1.3,–,–
Cn1nc2c(c1-c1ccc(C(=O)O)cc1)CCc1cc3c(cc1-2)C(C)(C)CCC3(C)C,80,–,–,inactive
CC1(C)CCC(C)(C)c2cc3c(cc21)CCc1c(-c2ccc(C(=O)O)cc2)cn(-c2cccnc2)c1-3,0.59,33,–,–
CC1(C)CCC(C)(C)c2cc3c(cc21)CCc1c(-c2ccc(C(=O)O)cc2)ccnc1-3,> 50,> 3000,–,–
CC1(C)CCC(C)(C)c2cc3c(cc21)CCc1c(-c2ccc(C(=O)O)cc2)cn(CC24CC5CC(CC(C5)C2)C4)c1-3,> 50,> 3000,–,–
CC1(C)CCC(C)(C)c2cc3c(cc21)CCc1c(-c2ccc(C(=O)O)cc2)cn(Cc2ccncc2)c1-3,2.3,84,–,–
CC1(C)CCC(C)(C)c2cc3c(cc21)CCc1c(-c2ccc(C(=O)O)cc2)cn(Cc2ccco2)c1-3,3.4,51,–,–
CC1(C)CCC(C)(C)c2cc3c(cc21)SCc1c(-c2ccc(C(=O)O)cc2)cn(Cc2cccnc2)c1-3,0.16,5.6,–,–
CC1(C)CCC(C)(C)c2cc3c(cc21)CCc1c(-c2ccc(C(=O)O)cc2)nn(Cc2ccccc2)c1-3,1.5,56,–,–
CC1(C)CCC(C)(C)c2cc3c(cc21)CCc1c(-c2ccc(C(=O)O)cc2)cn(Cc2cccnc2)c1-3,0.34,4.9,–,–

Compound,IC50 [1] [nM],IC50 [2] [nM],ED1/3 [3] [pM],ED1/3 [4]
CC1(C)CCC(C)(C)c2cc3c(cc21)CCc1c(-c2ccc(C(=O)O)cc2)cn(-c2cnccc2Cl)c1-3,3.2,490,–,–
CCCCCn1cc(-c2ccc(C(=O)O)cc2)c2c1-c1cc3c(cc1CC2)C(C)(C)CCC3(C)C,19,520,–,–
CC1(C)CCC(C)(C)c2cc(-c3cc(-c4ccc(C(=O)O)cc4)[nH]n3)ccc21,19,–,900,–
CC1(C)CCC(C)(C)c2cc3c(cc21)CCc1c(-c2ccc(C(=O)O)cc2)csc1-3,> 5,2400,–,–
CC(C)Oc1cc2c(cc1-c1ccccc1)CCc1c(-c3ccc(C(=O)O)cc3)cn(Cc3cccnc3)c1-2,30,300,–,–
CC1(C)CCC(C)(C)c2cc3c(cc21)CCc1c(-c2ccc(C(=O)O)cc2)coc1-3,> 50,300,–,–
COc1cc2c(cc1C(C)C)CCc1c(-c3ccc(C(=O)O)cc3)cn(Cc3cccnc3)c1-2,22,170,–,–
Cn1nc(-c2ccc(C(=O)O)cc2)c2c1-c1cc3c(cc1CC2)C(C)(C)CCC3(C)C,16,–,–,inactive
COc1ccncc1-n1cc(-c2ccc(C(=O)O)cc2)c2c1-c1cc3c(cc1CC2)C(C)(C)CCC3(C)C,5.6,650,–,–
CC1(C)CCOc2cc3c(cc21)CCc1c(-c2ccc(C(=O)O)cc2)cn(Cc2cccnc2)c1-3,> 50,1600,–,–
CC(C)Oc1cc2c(cc1C(C)C)CCc1c(-c3ccc(C(=O)O)cc3)cn(Cc3cccnc3)c1-2,0.97,69,–,–
CC1(C)CCC(C)(C)c2cc3c(cc21)CCc1c(-c2ccc(C(=O)O)cc2)cn(Cc2cccs2)c1-3,4.5,540,–,–
CC1(C)CCC(C)(C)c2cc3c(cc21)CCc1c(-c2ccc(C(=O)O)cc2)cn(Cc2ccccc2)c1-3,1.2,210,–,–
CC1(C)CCC(C)(C)c2cc3c(cc21)CCc1c(-c2ccc(C(=O)O)cc2)cn(C2CC2)c1-3,14,360,–,–
CC1(C)Cc2c(-c3ccc(C(=O)O)cc3)cn(Cc3cccnc3)c2-c2cc3c(cc21)C(C)(C)CCC3(C)C,> 50,1000,–,–
CC1(C)CCSc2cc3c(cc21)CCc1c(-c2ccc(C(=O)O)cc2)cn(Cc2cccnc2)c1-3,13,1100,–,–
CC1(C)CCC(C)(C)c2cc3c(cc21)CCCc1c(-c2ccc(C(=O)O)cc2)cn(Cc2cccnc2)c1-3,4.7,78,–,–
CC1(C)CCC(C)(C)c2cc3c(cc21)CCc1c(-c2ccc(C(=O)O)cc2)n[nH]c1-3,17,–,–,inactive
CC1(C)CCC(C)(C)c2cc3c(cc21)CCc1c(-c2ccc(C(=O)O)cc2)cnnc1-3,> 50,> 3000,–,–

# Reference: ChEMBL document CHEMBL1128509, “A novel type of retinoic acid receptor antagonist: synthesis and structure-activity relationships of heterocyclic ring-containing benzoic acid derivatives” (J Med Chem, 1995)
